Only some compounds are listed: those with a hit (about 1.4% of all), similar ones and a draw of the others.
TDP2 absorb = TDP2 (human) inhibition, absorbance primary screen. AID 720702. hit rate 0.34% among 370,000. O95551. inhibition, % at 12.8 µM. recombinant TDP2, T5PNP hydrolysis, p-nitrophenol absorbance 415 nm;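 active = inhibition above the mean of all tested compounds plus 3 SD, set per campaign, cut at about 25% in these data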;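 also: 0% = DMSO with enzyme and 100% = buffer with substrate but no TDP2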
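System: recombinant human TDP2 / Amount: 120 nM TDP2 per well / Also added: 5 mM T5PNP chromogenic substrate / Doses: 12.8 µM single point, 1% DMSO / Incubation: 2 h at 37 °C / Detection: p-Nitrophenol epi absorbance / Evaluation: % inhibition relative to enzyme-containing and enzyme-free wells / Repeats: singlicate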
PAD4 FP inh = inhibitors of human PAD4; AID 485272; Q9UM07; hit rate 0.41% among 330,000; inhibition, % at 6.36 µM; recombinant PAD4, RCA probe fluorescence polarization;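 active = percent inhibition above a cutoff equal to the mean of all tested compounds plus 3 SD, cut at about 15% in these data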;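 also: 0% = PAD4 with RCA probe and DMSO and 100% = probe without PAD4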
Target sequence (Q9UM07 whole entry, looked up): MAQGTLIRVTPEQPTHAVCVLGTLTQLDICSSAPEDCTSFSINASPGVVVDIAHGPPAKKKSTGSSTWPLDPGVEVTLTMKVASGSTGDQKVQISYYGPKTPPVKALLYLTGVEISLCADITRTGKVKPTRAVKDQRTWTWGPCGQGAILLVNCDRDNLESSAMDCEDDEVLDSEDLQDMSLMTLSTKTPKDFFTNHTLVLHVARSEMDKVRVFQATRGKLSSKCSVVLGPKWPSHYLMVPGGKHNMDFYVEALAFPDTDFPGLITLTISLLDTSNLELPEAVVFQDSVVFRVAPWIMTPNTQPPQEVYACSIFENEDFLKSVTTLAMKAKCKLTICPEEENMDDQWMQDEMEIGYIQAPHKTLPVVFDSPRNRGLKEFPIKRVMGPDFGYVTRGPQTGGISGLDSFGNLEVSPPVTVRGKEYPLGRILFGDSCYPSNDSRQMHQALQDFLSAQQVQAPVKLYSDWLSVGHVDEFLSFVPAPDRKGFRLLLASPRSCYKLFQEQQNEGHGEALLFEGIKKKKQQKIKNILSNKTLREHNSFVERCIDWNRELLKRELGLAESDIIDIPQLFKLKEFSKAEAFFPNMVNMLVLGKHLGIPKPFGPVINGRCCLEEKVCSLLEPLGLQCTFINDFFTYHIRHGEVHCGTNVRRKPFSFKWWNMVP
GSTO1 counter = GSTO1 inhibition, counter-screen for RBBP9 inhibitors. P78417. recombinant GSTO1, activity-based probe fluorescence polarization. inhibition, % at 5.96 µM. hit rate 1.1% among 300,000. AID 1974;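 active = inhibition above the campaign mean inhibition plus 3 SD, cut at about 35% in these data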;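 also: 0% = GSTO1-1 with DMSO and 100% = wells lacking GSTO1-1 enzyme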
CTSL1 counter = blocks F. hepatica cathepsin L1 in PFM18AAP counter-screen | recombinant F. hepatica cathepsin L1, Z-Leu-Arg-MCA fluorescence | inhibition, % at 5.96 µM | hit rate 0.49% among 300,000 | AID 1906;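 active = inhibition above the mean of all tested compounds plus 3 SD, set per screening campaign, cut at about 17% in these data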;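 also: 0% = plate median of test compound wells and 100% = 1 µM Z-Phe-Ala-diazomethylketone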
The depositor's hits bear a star; x = no result given.

SMILES | TDP2 absorb | PAD4 FP inh | GSTO1 counter | CTSL1 counter
CN(CC(=O)Nc1ccc(F)cc1)C(=O)COC(=O)CNC(=O)c1ccc(Cl)cc1Cl | -3 | 2 | 4 | 21*
Cc1ccc2c(c1)-c1c(cnn1CC(=O)N(Cc1ccco1)C1CCCCC1)CO2 | 2 | -2 | 8 | 29*
COc1ccc([C@H]2OC(=O)C[C@@H]2C(=O)N2CCN(c3ccccc3F)CC2)cc1OC | 2 | x | x | x
O=C(CSc1nnc(-c2cnccn2)n1Cc1ccco1)c1ccc2ccccc2c1 | -2 | -4 | 38* | 4
COc1ccccc1/C=N/NC(=O)c1ccc(CN2C(=O)c3cccc4cccc2c34)cc1 | 9 | -7 | -40 | 18*
O=C(NC1CCCCN(Cc2cccc(Cl)c2)C1=O)c1ccc(Cl)cc1Cl (stereo unspecified) | -9 | x | x | x
Nn1c(SCc2c(Cl)cccc2Cl)nnc1-c1n[nH]c2c1CCC2 | 5 | x | x | x
Cc1cc(C(=O)O)ccc1-n1c(C)cc(C=C2C(=O)c3ccccc3C2=O)c1C | 1 | -6 | -135 | 19*
Cc1ccc(N2C(=O)CCSC23C(=O)Nc2ccccc23)cc1 (stereo unspecified) | -1 | 2 | -13 | -3
CCCCOCCCNC(=O)C[C@H]1C[C@@]2(C(=O)OC)C(=C[C@H](C3CCCC3)O[C@@H]2C)N(Cc2cccc3ccccc23)C1=O | -10 | x | x | x
Cc1oc(-c2cccc(Cl)c2)nc1CS(=O)(=O)CC(=O)NCCN1CCCC1 | -6 | 0 | -2 | 90*
O=C(Nc1c(Cl)cc(Cl)cc1C(=O)NCCN1CCOCC1)c1ccc(Cl)cc1Cl | -2 | 2 | -13 | 2
CC(C)CCNc1nc(-c2ccco2)c2c(c1C#N)CCCC2 | 2 | -3 | -5 | 19*
Fc1ccc(C2Nc3cccc4cccc(c34)N2)cc1 | 5 | -2 | 37* | 0
CC(=O)n1cc(N(C(=O)CCl)c2ccc(C)cc2)c2ccccc21 | 7 | 12 | 70* | -2
Oc1ccc2ccccc2c1C=Nn1c(-c2n[nH]c3c2CCC3)n[nH]c1=S | 1 | x | x | x
CCC(CC)C(=O)OCC(=O)NC12CC3CC(CC(C3)C1)C2 | 3 | -4 | 37* | -4
COC(=O)C1=C(C)N(C)C(=NCc2cc(OC)c(OC)c(OC)c2)NC1c1cccc(Cl)c1 (stereo unspecified) | 9 | x | x | x
CCCCCCc1c(O)c2ccccc2[nH]c1=O | -2 | 2 | -2 | -2
Cc1ccc2c(c1)-c1c(cnn1CC(=O)NCCc1ccc(O)cc1)CO2 | 4 | x | x | x
CCn1c(Cc2cccs2)nnc1SCC(=O)Nc1ccc(Cl)cc1C | -2 | x | x | x
O=C(CSc1ncn[nH]1)N1CCOCC1 | -13 | -2 | -4 | 60*
CCOc1ccc(Br)cc1S(=O)(=O)Nc1ccc(Cl)c(S(=O)(=O)N(CC)c2ccccc2)c1 | 6 | -1 | -16 | 17*
O=C(CN1CCN(c2cccc(Cl)c2)CC1)NCc1ccccc1 | -9 | -4 | -3 | 24*
C=CCN1C(=O)[C@@H](CC(=O)NCCC(C)C)[C@]2(C(=O)OCC)CCCCC/C=C/12 | -3 | x | x | x
SMILES | TDP2 absorb | PAD4 FP inh | GSTO1 counter | CTSL1 counter
CCCCCn1nnnc1C1(C)CN(S(C)(=O)=O)CC(=O)N1Cc1ccco1 (stereo unspecified) | 2 | x | x | x
O=[N+]([O-])c1cc(C(F)(F)F)cc([N+](=O)[O-])c1NN=C1CCCCC1 | 3 | -1 | 37* | 3
CCN1CC=C2C(C#N)=C(N)C(C#N)(C#N)C(c3cc(Cl)ccc3Cl)C2C1 (stereo unspecified) | 6 | 22* | 1 | 5
O=c1ccsn1Cc1ccccc1 | 6 | 6 | -3 | 24*
CCN(Cc1cccs1)c1ncnc2ccc(-c3ccc4c(c3)OCO4)cc12 | -1 | x | x | x
COC(=O)C1CN(C2CCCC2)CCS(=O)(=O)N1Cc1ccccc1 (stereo unspecified) | 2 | x | x | x
CCCCn1nnnc1C(c1cc2ccccc2o1)N(C)CCc1ccccc1 (stereo unspecified) | 1 | x | x | x
COC(=O)[C@]12C[C@H](CC(=O)NCc3cccc4ccccc34)C(=O)N(Cc3ccco3)C1=C[C@H](C1CCCC1)O[C@@H]2C | -5 | x | x | x
O=C(CSc1nnc(-c2c[nH]c3ccccc23)n1C1CC1)NC1CCS(=O)(=O)C1 (stereo unspecified) | 4 | x | x | x
CC(C)Cn1c(N)c(C(=O)CSc2nc3ncc(Cl)cc3[nH]2)c(=O)n(C)c1=O | -12 | -5 | -13 | 0
O=C(CCl)Nc1cccc(S(=O)(=O)N2CCCCCC2)c1 | -14 | 3 | 91* | 78*
C=CCN(C(=O)[C@@H](C)[C@@H](O)c1ccc2ccccc2c1)c1ccccc1 | -8 | x | x | x
CCOC(=O)[C@]12CCCC=C1N(Cc1ccc(Cl)cc1Cl)C(=O)[C@H](CC(=O)NCc1ccc(OC)c(OC)c1)C2 | 7 | x | x | x
Cc1ccc(CNC(=O)CSc2nc(C)cc(C)c2C#N)cc1 | 8 | 0 | 7 | 17*
COC(=O)N/N=C\c1c(C)[nH]n(-c2ccccc2)c1=O | 12 | -13 | 0 | -3
COC(=O)c1cc(O)cc(OC)c1Oc1cc(C)cc(O)c1C(=O)O | -15 | -4 | 36* | 3
CC(NC(=O)CC(c1ccccc1)c1cc(Cl)ccc1O)c1ccccc1 (stereo unspecified) | -4 | -5 | 0 | -1
O=C1c2ccccc2COc2ccc(O)cc21 | -9 | 5 | 24 | 21*
CC(O)[C@H](NC(=O)C1(c2ccccc2)CCN(C(=O)OC(C)(C)C)CC1)C(=O)O (stereo partly specified) | -8 | -2 | -5 | 30*
c1ccc(C2=Nc3ccccc3SC2c2nc3ccccc3[nH]2)cc1 (stereo unspecified) | x | 28* | 13 | 4
CCNc1nc(NC(C)C)nc(N(C#N)CC(=O)OC)n1 | 3 | -5 | 9 | 71*
NC(=S)N/N=C\c1c(OCc2ccccc2Cl)ccc2ccccc12 | 7 | -1 | 11 | 30*
N#Cc1c(N)sc(=S)c2c1CCN(Cc1ccccc1)C2 | x | 54* | 51* | 109*
c1ccc(Cn2c(SCC3CCCCC3)nnc2-c2cccnc2)cc1 | 7 | x | x | x
O=C(NNc1c2ccccc2nc2ccccc12)c1ccccc1Cl | -12 | 6 | -3 | 18*
Cc1cc(/C=N/NC(N)=S)c(C)n1-c1cccc(Cl)c1 | 5 | -3 | 3 | 14
COc1cc(C2Nc3cccc4cccc(c34)N2)ccc1OC(C)=O | x | -5 | 53* | -1
CCCCN(CCCC)CCn1cnc2c([nH]c3ccc(OC)cc32)c1=O | -3 | 6 | 10 | 107*
CN(C(=O)c1cc([N+](=O)[O-])ccc1N1CCCC1)C1CCCCC1 | -14 | -6 | -9 | 22*
Cc1cccc(C)c1NC(=O)C1(C)CN(S(C)(=O)=O)CC(=O)N1CCCN1CCOCC1 (stereo unspecified) | 1 | x | x | x

Screening results deposited in PubChem BioAssay by The Scripps Research Institute Molecular Screening Center.
